Measured values published in PubChem BioAssay AID602226 (The Scripps Research Institute Molecular Screening Center, 2012).
The source made the active and inactive calls.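 Rule for the calls: active = average inhibition of labeled dioxin binding to the receptor of at least 10% at 10 µM; inactive = the rest.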

Tested on: Aryl hydrocarbon receptor (Cavia porcellus)
Test: AHR ligand binders displacing [3H]TCDD, late-stage follow-up, counter-screen for AHR activator project, cell lysate, guinea pig liver cytosol, radiometric (AID 602226)
Conditions: [3H]TCDD HAP binding; for inhibition: at 10 µM, stronger effect = higher value
Outline: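 Test system – guinea pig hepatic cytosol, AHR source · Quantity – cytosol at 2 mg protein per mL · Probe or stimulus – [3H]TCDD radioligand at 2 nM final · Incubation – 1 h binding incubation, room temperature · Signal – Hydroxyapatite capture, Tween-buffer washes, then scintillation counting · Measure – % reduction of specific radioligand binding · Repeats – three replicates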

[1] = measured here: IC50 range lower bound
[2] = measured here: IC50 range upper bound

Row | Compound | inhibition | IC50 [1] [nM] | IC50 [2] [nM]
1 | Cc1ccc(-c2cc(-c3cccs3)[nH]n2)c(O)c1 | 99% |  | 100
2 | CCOC(=O)Cc1cc(-c2ccc(O)cc2)nc2ccc3ccccc3c12 | 39% | 1000 | 
3 | COc1ccccc1NC(=O)c1ccc(C(=O)Nc2ccccc2OC)nc1 | 32% |  | 

Next, values leading:

Row | inhibition | IC50 [1] [nM] | IC50 [2] [nM] | Compound
4 | 79% | 100 | 1000 | Cc1nc(N)nc(Nc2ccc(Cl)cc2)c1Br
5 | 65% | 100 | 1000 | COc1ccc(NC(=O)c2cccc3c(Br)cccc23)cc1
6 | 9.5% (inactive) |  |  | Cc1csc(SCC(=O)Nc2ccc(Cl)cn2)n1
